For assay [1], the system named is Mus musculus. The experiment in a line: Antiobesity activity in high fat diet-induced obese Ptpn1fl/fl null C57BL/6 mouse assessed as hypophagia at 100 ug/kg, ip for 10 consecutive days. The assay is classed as functional, organism-based.
The test system of assay [2] is Mus musculus. Briefly: Antiobesity activity in high fat diet-induced obese Ptpn1fl/fl/Ptpn2fl/fl null C57BL/6 mouse assessed as hypophagia at 100 ug/kg, ip for 10 consecutive days. The assay is classed as functional, organism-based.
Assay [3] has as its target T1, Tyrosine-protein phosphatase non-receptor type 1 (Homo sapiens, UniProt P18031).
T1 sequence (P18031 whole entry): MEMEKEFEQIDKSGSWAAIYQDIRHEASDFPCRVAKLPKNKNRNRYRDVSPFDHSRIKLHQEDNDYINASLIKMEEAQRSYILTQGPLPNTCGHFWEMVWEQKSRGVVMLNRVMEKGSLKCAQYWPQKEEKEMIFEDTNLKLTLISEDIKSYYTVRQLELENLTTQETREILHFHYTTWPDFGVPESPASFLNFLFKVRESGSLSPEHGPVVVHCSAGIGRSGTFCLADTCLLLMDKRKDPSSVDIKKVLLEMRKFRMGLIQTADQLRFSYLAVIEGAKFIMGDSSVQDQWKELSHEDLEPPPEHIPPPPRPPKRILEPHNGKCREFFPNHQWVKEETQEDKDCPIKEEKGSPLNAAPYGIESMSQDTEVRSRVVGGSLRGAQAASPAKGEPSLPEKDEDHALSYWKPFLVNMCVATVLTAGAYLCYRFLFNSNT
The experiment in a line: Inhibition of human N-terminal His6-tagged PTP1B catalytic domain (1 to 298 residues) expressed in Escherichia coli strain Rosetta2 (DE3) using DiFMUP as substrate preincubated for 10 mins followed by substrate addition and measured after 10 mins by fluorescence assay. In a few lines:
(§1)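 Tag-cleaved, SEC-purified enzyme at 1 nM, preincubated 10 min with compound at 15 concentrations from 0–500 μM (5% DMSO final) in 25 mM Bis-Tris propane pH 7.5, 50 mM NaCl, 2 mM EDTA. DiFMUP added at each construct's Km (10, 7, 10, 9 μM for PTP1B1−298, PTP1B1−393, TCPTP1−296, TCPTP1−336). Read ex 358/em 455 nm continuously 10 min at 37 °C; triplicate; log(inhibitor)-response fit.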

The target of assay [4] is T2, Tyrosine-protein phosphatase non-receptor type 2 (Homo sapiens, UniProt P17706).
T2 sequence (P17706 whole entry): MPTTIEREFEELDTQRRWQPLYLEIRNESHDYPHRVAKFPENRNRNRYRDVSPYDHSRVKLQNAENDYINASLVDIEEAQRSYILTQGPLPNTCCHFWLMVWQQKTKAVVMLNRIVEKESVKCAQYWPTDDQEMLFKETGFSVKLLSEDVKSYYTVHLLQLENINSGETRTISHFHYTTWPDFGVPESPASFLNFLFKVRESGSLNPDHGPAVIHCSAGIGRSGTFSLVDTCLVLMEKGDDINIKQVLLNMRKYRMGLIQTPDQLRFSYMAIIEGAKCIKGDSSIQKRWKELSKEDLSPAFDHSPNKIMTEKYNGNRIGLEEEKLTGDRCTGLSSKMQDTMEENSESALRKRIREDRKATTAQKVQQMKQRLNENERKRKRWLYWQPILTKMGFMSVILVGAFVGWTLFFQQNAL
The experiment in a line: Inhibition of human N-terminal His6-tagged TCPTP catalytic domain (1 to 296 residues) expressed in Escherichia coli strain Rosetta2 (DE3) using DiFMUP as substrate preincubated for 10 mins followed by substrate addition and measured after 10 mins by fluorescence assay. In a few lines:
as §1

The target of assay [5] is T3, Tyrosine-protein phosphatase non-receptor type 1 (Homo sapiens) (UniProt P18031).
T3 sequence (whole entry): T1 sequence (P18031 whole entry)
Briefly: Non competitive inhibition of human N-terminal His6-tagged PTP1B catalytic domain (1 to 393 residues) expressed in Escherichia coli strain Rosetta2 (DE3) using DiFMUP as substrate preincubated for 10 mins followed by substrate addition and measured after 10 mins by Michaelis-Menten plot analysis.

Assay [6] has as its target T3, Tyrosine-protein phosphatase non-receptor type 1 (Homo sapiens). Briefly: Inhibition of human N-terminal His6-tagged PTP1B catalytic domain (1 to 393 residues) expressed in Escherichia coli strain Rosetta2 (DE3) up to 500 uM using pNPP as substrate preincubated for 10 mins followed by substrate addition and measured after 10 mins by […].
Assay [7] shares this target. The experiment in a line: Inhibition of human N-terminal His6-tagged PTP1B catalytic domain (1 to 298 residues) expressed in Escherichia coli strain Rosetta2 (DE3) up to 500 uM using pNPP as substrate preincubated for 10 mins followed by substrate addition and measured after 10 mins by […].
Assay [8] concerns the target T4, Tyrosine-protein phosphatase non-receptor type 2 (Homo sapiens) (UniProt P17706).
T4 sequence (whole entry): T2 sequence (P17706 whole entry)
Briefly: Inhibition of human N-terminal His6-tagged TCPTP catalytic domain (1 to 296 residues) expressed in Escherichia coli strain Rosetta2 (DE3) up to 500 uM using pNPP as substrate preincubated for 10 mins followed by substrate addition and measured after 10 mins by […].

Assay [9] concerns the target T1, Tyrosine-protein phosphatase non-receptor type 1. The experiment in a line: Binding affinity to human N-terminal His6-tagged PTP1B catalytic domain (1 to 298 residues) expressed in Escherichia coli strain Rosetta2 (DE3) assessed as dissociation rate constant […].

Assay [10] has as its target T3, Tyrosine-protein phosphatase non-receptor type 1 (Homo sapiens). Briefly: Non-competitive inhibition of human N-terminal His6-tagged PTP1B catalytic domain (1 to 393 residues) expressed in Escherichia coli strain Rosetta2 (DE3) at 500 uM in presence of 4'-aminoxanilic acid by STD-NMR spectroscopic method.
Assay [11] shares this target. The experiment in a line: Inhibition of human N-terminal His6-tagged PTP1B catalytic domain (1 to 393 residues) expressed in Escherichia coli strain Rosetta2 (DE3) using DiFMUP as substrate preincubated for 10 mins followed by substrate addition and measured after 10 mins in presence of 0.1 mg/ml BSA by fluorescence assay. In a few lines:
(§2)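 DiFMUP IC50 assay (1 nM enzyme, 10 min preincubation, substrate at Km, 37 °C, ex 358/em 455 nm), repeated as an aggregation check under three altered conditions: 10-fold enzyme (10 nM), 0.05% Tween 20, or 0.1 mg/mL BSA in buffer.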

Assay [12] deals with Mus musculus. The experiment in a line: Antiobesity activity in high fat diet-induced obese Ptpn1fl/fl null C57BL/6 mouse treated with rAAV-CMV-Cre-GFP for deletion of PTP1B assessed as reduction in body weight at 100 ug/kg, ip for 10 consecutive days. In kind it is functional, organism-based. The essentials:
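Male Ptpn1fl/fl, Ptpn2fl/fl or double-floxed mice: chow 8 weeks, then high-fat diet (45% energy from fat) 12 weeks. Bilateral intra-ARC stereotaxic injection of rAAV-CMV-Cre-GFP or rAAV-CMV-GFP, 100 nL/side. After 2 weeks recovery, vehicle or 100 μg/kg ip daily at 6 pm for 10 days; body weight tracked; two-way repeated-measures ANOVA with Tukey test; means ± SEM.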

In assay [13] the target is T3, Tyrosine-protein phosphatase non-receptor type 1 (Homo sapiens). Briefly: Inhibition of human N-terminal His6-tagged PTP1B catalytic domain (1 to 393 residues) expressed in Escherichia coli strain Rosetta2 (DE3) using DiFMUP as substrate preincubated for 10 mins followed by substrate addition and measured after 10 mins in presence of 10 fold higher enzyme concentration by fluorescence assay. The essentials:
as §2

Assay [14] addresses T4, Tyrosine-protein phosphatase non-receptor type 2 (Homo sapiens). Briefly: Inhibition of human N-terminal His6-tagged TCPTP catalytic domain (1 to 296 residues) expressed in Escherichia coli strain Rosetta2 (DE3) by NMR spectroscopy.

Activity calls are given as the source filed them. The rule behind the calls is not given here.

Usually IC50 stands for the concentration needed to halve the response being measured. Higher therefore signals a need for much substance.

Turning to `CC1=C(O)C(=O)C=C2C1=CC=C1[C@@]2(C)CC[C@@]2(C)[C@@H]3C[C@](C)(C(=O)O)CC[C@]3(C)CC[C@]12C` [CELASTROL], the result (with Mus musculus [1]; in the assay on Mus musculus [2]; in assay [14]) was Active. Also, the IC50 in assay [3] is 4.8 µM; in assay [4] it was 23 µM. The inhibition entry in assay [5], in [6], in assay [7], in assay [8], in [10] and in assay [11] was “Active” in each case. Besides, the inhibition result in assay [13] is “Active”. In addition, the koff in [9] was 3.62 ×10⁻⁴ /s. Moreover, the outcome in the assay on Mus musculus [12] was inactive.
